Common to all, as to settings: cattle
Data set [1] has as its target T1, cholesterol side-chain cleavage cytochrome P450 (mitochondrial) (Bos taurus, UniProt P00189).
T1 sequence (P00189 whole entry): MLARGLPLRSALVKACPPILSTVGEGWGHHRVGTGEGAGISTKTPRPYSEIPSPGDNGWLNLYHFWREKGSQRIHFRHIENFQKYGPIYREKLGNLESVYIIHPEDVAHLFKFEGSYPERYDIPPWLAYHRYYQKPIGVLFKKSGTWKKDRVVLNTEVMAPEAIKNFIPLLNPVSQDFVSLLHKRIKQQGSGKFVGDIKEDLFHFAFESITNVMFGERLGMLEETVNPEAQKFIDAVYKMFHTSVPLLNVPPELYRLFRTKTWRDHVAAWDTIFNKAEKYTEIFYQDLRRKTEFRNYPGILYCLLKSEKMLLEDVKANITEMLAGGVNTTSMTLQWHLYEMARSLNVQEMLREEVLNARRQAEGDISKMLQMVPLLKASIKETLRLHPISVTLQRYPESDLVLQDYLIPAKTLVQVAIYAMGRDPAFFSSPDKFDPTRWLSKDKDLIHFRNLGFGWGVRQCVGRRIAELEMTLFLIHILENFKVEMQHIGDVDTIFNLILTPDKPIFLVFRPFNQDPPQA
As to the kind of experiment: Percent inhibition of cholesterol side-chain cleavage cytochrome P450 at 1 uM in bovine adrenocortical mitochondrial acetone powder preparations. In a few lines: (§1)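 CSCC activity in adrenal preparations assayed by the previously reported method. Inhibitor tested at a final concentration of 100 μM or below. Isocaproic acid product volatilized in a heated vacuum desiccator and measured by liquid scintillation counting. Percent inhibition is taken from at least six data points across two separate experiments, with standard deviation from the mean.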

The target in data set [2] is T1, cholesterol side-chain cleavage cytochrome P450 (mitochondrial). Briefly: Percent inhibition of cholesterol side-chain cleavage cytochrome P450 at 10 uM in bovine adrenocortical mitochondrial acetone powder preparations. In a few lines: as §1
Data set [3] shares this target. As to the kind of experiment: Percent inhibition of cholesterol side-chain cleavage cytochrome P450 at 100 uM in bovine adrenocortical mitochondrial acetone powder preparations. The gist of the method:
as §1

SMILES strings stand for the structures.

For eleven molecules, inhibition results are on record in ChEMBL document CHEMBL1121691, “Inhibition of cholesterol side-chain cleavage. 4. Synthesis of A or B ring modified azacholesterols” (J Med Chem, 1981).

In general, inhibition refers to the percentage by which the read-out fell short of the control. Lower therefore signals a weak effect. As to `CCC(C)CNC(C)[C@H]1CC[C@H]2[C@@H]3CC=C4C[C@@H](OC)CC[C@]4(C)[C@H]3CC[C@]12C` (some centres undefined), the inhibition at 1 µM in data set [1] was found to be 12%. This molecule also returned an inhibition at 10 µM in data set [2] of 89%. The inhibition at 100 µM in data set [3] is 100%.

Regarding `CC(C)CCNC(C)[C@H]1CC[C@H]2[C@@H]3CCC4C[C@@H](O)CC[C@]4(C)[C@H]3CC[C@]12C` (some centres undefined), at 100 µM the inhibition in data set [3] was 28%.

In turn, `CC(C)CCNC(C)[C@H]1CC[C@H]2[C@@H]3CCC4CC(=O)CC[C@]4(C)[C@H]3CC[C@]12C` (some centres undefined) showed an inhibition at 100 µM in data set [3] of 3%.

For the molecule `CO[C@H]1CCC2(C)C(CC[C@@H]3[C@@H]2CCC2(C)[C@@H](N(C)CCCC(C)C)CC[C@@H]32)C1` (some centres undefined), in data set [3], at 100 µM the inhibition was 5%.

`CO[C@H]1CCC2(C)C(=CCC3C2CCC2(C)C3CC[C@@H]2N(C)CCCC(C)C)C1` (some centres undefined): the inhibition at 10 µM in data set [2] worked out at 30%. The same molecule yielded an inhibition at 100 µM in data set [3] of 86%.

`CC(C)CCCN(C)[C@H]1CCC2C3CC=C4C[C@@H](O)CCC4(C)C3CCC21C` (some centres undefined) yielded an inhibition at 10 µM in data set [2] of 29%. Moreover, the inhibition at 100 µM in data set [3] amounted to 78%.

With `CC(C)CCCN(C)[C@H]1CC[C@H]2[C@@H]3CCC4C[C@@H](O)CC[C@]4(C)[C@H]3CC[C@]12C` (some centres undefined), the inhibition at 100 µM in data set [3] came to 26%.

`CC(C)CCNC(C)[C@H]1CC[C@H]2[C@@H]3CC=C4C[C@@H](O)CC[C@]4(C)[C@H]3CC[C@]12C` (some centres undefined) yielded an inhibition at 1 µM in data set [1] of 10%. In addition, the inhibition at 10 µM in data set [2] worked out at 75%. 100 µM produced 93% inhibition in data set [3].

As to `CO[C@H]1CC[C@@]2(C)C(=CC[C@H]3[C@@H]4CC[C@H](C(C)NCCC(C)C)[C@@]4(C)CC[C@@H]32)C1` (some centres undefined), 1 µM produced 14% inhibition in data set [1]. For the same molecule, testing at 10 µM in data set [2] gave an inhibition of 86%. The same molecule displayed an inhibition at 100 µM in data set [3] of 99%.

Consider `CO[C@@H]1CC[C@@]2(C)C(CC[C@H]3[C@@H]4CC[C@H](N(C)CCCC(C)C)[C@@]4(C)CC[C@@H]32)C1` (some centres undefined), for which, in data set [3], testing at 100 µM gave an inhibition of 3%.

With `CO[C@H]1CC[C@@]2(C)C(CC[C@H]3[C@@H]4CC[C@H](C(C)NCCC(C)C)[C@@]4(C)CC[C@@H]32)C1` (some centres undefined), 100 µM produced 21% inhibition in data set [3].
